Common to all, as to type: biochemical
The target in one assay is PHD2 (Homo sapiens, UniProt Q9GZT9). As to the kind of experiment: PHD2 fluorescence-based. The note with it: for PHD2 Residual Activity (%): HTRF-based assay, enzyme concentration 20 nM, 400 μM compound concentration; for PHD2 inhibition (in words): 400 μM inhibitor concentration.
Assay [1] deals with T1, formaldehyde dehydrogenase (FDH) (Pseudomonas putida, UniProt P46154).
T1 sequence (P46154 1-399): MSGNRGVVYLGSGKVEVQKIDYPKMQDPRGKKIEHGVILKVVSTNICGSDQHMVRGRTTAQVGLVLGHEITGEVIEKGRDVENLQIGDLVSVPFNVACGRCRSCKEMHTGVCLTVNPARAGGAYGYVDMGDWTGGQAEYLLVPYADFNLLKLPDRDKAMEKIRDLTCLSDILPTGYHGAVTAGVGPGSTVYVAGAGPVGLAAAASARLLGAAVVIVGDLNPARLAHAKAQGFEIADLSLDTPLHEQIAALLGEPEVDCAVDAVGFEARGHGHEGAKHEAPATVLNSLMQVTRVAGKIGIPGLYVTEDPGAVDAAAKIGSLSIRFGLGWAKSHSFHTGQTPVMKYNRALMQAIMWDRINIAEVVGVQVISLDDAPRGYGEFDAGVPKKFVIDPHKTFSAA
As to the kind of experiment: FDH counterscreen, spectrophotometric assay. The note with it: enzyme concentration 50 μM, 200 μM compound concentration. The method in brief:
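Counterscreen run on the coupling enzyme alone to exclude false JMJD2E hits from FDH inhibition. FDH turnover of formaldehyde with NAD+ followed spectrophotometrically. Enzyme 50 μM; test compound at 200 μM; activity expressed as residual % of uninhibited FDH.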

For the next assay, the target named is T2, JMJD2E (Homo sapiens, UniProt B2RXH2).
T2 sequence (B2RXH2 1-506): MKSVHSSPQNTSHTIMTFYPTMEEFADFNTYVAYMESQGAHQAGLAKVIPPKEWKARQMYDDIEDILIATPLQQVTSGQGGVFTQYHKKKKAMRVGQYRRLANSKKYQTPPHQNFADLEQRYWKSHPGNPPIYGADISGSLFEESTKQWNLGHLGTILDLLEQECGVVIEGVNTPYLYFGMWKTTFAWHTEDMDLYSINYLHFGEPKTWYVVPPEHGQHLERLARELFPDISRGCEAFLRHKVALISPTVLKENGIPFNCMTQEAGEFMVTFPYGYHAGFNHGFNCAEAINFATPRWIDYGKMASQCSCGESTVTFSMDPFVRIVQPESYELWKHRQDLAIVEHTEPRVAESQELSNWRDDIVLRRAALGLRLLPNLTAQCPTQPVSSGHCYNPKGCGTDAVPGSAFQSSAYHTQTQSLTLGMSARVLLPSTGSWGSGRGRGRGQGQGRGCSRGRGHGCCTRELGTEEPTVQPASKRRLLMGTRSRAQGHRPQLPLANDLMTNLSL
As to the kind of experiment: FDH-coupled spectrophotometric turnover assay of JMJD2E. The settings on record: for JMJD2E Residual Activity (%): enzyme concentration 400 nM, 200 μM compound concentration.

Read-outs that look alike come from different tables or passages of the source.

Here are results for six compounds from article PMC4733660 (Organic & biomolecular chemistry, 2010).

Chain of PHD2 (Q9GZT9 whole entry): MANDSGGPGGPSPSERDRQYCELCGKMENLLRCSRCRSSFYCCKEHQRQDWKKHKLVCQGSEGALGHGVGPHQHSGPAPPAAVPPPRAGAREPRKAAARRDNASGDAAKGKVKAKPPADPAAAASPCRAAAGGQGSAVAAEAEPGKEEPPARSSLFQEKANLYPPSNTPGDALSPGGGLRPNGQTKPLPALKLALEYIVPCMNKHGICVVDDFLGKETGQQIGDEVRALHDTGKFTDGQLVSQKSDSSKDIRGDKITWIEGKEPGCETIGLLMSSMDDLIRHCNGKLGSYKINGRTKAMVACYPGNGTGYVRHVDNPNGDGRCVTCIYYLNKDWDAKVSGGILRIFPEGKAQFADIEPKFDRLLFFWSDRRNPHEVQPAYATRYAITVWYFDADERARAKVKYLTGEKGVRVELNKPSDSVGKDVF

For the compound `O=C(O)c1ccnc(C(=O)O)c1` [Compound 5, 2,4-pyridine dicarboxylic acid, reference compound], on PHD2, the “PHD2 Residual Activity (%)” value was 22%. Moreover, in assay [1], the “FDH Residual Activity (%)” value was determined as 100%. On JMJD2E (FDH-coupled assay), the “JMJD2E Residual Activity (%)” value was found to be 0%.

Usually IC50 stands for the midpoint of a concentration-inhibition curve. `O=C(O)c1ccnc(C(=O)O)c1/C=C/c1ccccc1` [Compound 35, (E)-3-Styrylpyridine-2,4-dicarboxylic acid]: the “PHD2 Residual Activity (%)” value at PHD2 was 85%. Besides, in assay [1], the “FDH Residual Activity (%)” value is 87%. The compound also came in with an IC50 against JMJD2E of 66 µM. Besides, on JMJD2E (FDH-coupled assay), the “JMJD2E inhibition (in words)” value is recorded as “some recovery of inhibitory potency” and the “JMJD2E Residual Activity (%)” value was 25%.

For `O=C(O)c1ccnc(C(=O)O)c1-c1ccccc1` [Compound 34, 3-Phenylpyridine-2,4-dicarboxylic acid], the “PHD2 Residual Activity (%)” value at PHD2 was found to be 100%. Moreover, the “FDH Residual Activity (%)” value in assay [1] was 100%. In addition, the “JMJD2E Residual Activity (%)” value at JMJD2E (FDH-coupled assay) came out at 84%.

Turning to `O=C(O)c1ccnc(C(=O)O)c1Oc1ccccc1` [Compound 36, 3-Phenoxypyridine-2,4-dicarboxylic acid], on PHD2, the “PHD2 inhibition (in words)” value was “inactive” and the “PHD2 Residual Activity (%)” value came out at 88%. Also, the “FDH Residual Activity (%)” value in assay [1] was determined as 91%. Besides, at JMJD2E (FDH-coupled assay), the “JMJD2E inhibition (in words)” value is “inactive” and the “JMJD2E Residual Activity (%)” value is recorded as 48%.

For `Nc1c(C(=O)O)ccnc1C(=O)O` [Compound 50, 3-amino-2,4-PDCA], the “PHD2 Residual Activity (%)” value at PHD2 amounted to 23%. Also, at JMJD2E (FDH-coupled assay), the “JMJD2E inhibition (in words)” value is “highly active”. At JMJD2E (read-out: JMJD2E IC50, FDH-coupled assay), the IC50 was about 0.1 µM.

In the case of `O=C(O)c1ccnc(C(=O)O)c1Nc1ccccc1` [Compound 37, 3-(Phenylamino)pyridine-2,4-dicarboxylic acid], at PHD2, the “PHD2 inhibition (in words)” value is reported as “do not inhibit PHD2” and the “PHD2 Residual Activity (%)” value stood at 100%. Also, the “FDH Residual Activity (%)” value in assay [1] came out at 83%. Besides, at JMJD2E (FDH-coupled assay), the “JMJD2E inhibition (in words)” value is on record as “potent” and the “JMJD2E Residual Activity (%)” value turned out to be 0%.
